According to ChEMBL document CHEMBL1150385, “Synthesis and evaluation of [2-(4-quinolyloxy)phenyl]methanone derivatives: novel selective inhibitors of transforming growth factor-beta kinase” (J Med Chem, 2008):

Legend:
TGF-beta receptor type-1 = biological target: T1, TGF-beta receptor type-1 (Homo sapiens, UniProt P36897); assay: Inhibition of ALK5 by filter binding assay
T1 sequence (P36897 whole entry): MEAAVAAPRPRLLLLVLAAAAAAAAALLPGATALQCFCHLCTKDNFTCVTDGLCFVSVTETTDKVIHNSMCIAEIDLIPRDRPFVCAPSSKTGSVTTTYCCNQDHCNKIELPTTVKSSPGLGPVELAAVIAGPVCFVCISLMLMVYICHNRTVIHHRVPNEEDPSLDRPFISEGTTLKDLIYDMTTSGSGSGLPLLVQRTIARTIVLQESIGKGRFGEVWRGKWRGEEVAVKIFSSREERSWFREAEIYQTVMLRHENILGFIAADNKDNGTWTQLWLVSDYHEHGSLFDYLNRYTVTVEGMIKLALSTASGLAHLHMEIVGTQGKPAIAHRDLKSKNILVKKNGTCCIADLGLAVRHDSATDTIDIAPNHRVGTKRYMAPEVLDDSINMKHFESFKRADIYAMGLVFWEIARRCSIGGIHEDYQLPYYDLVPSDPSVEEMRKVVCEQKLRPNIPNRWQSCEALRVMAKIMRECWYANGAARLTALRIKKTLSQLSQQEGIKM

[1] = biological target: Proto-oncogene tyrosine-protein kinase Src (Homo sapiens, UniProt P12931); assay: Inhibition of c-Src
Proto-oncogene tyrosine-protein kinase Src, sequence (P12931 2-536 limits assumed): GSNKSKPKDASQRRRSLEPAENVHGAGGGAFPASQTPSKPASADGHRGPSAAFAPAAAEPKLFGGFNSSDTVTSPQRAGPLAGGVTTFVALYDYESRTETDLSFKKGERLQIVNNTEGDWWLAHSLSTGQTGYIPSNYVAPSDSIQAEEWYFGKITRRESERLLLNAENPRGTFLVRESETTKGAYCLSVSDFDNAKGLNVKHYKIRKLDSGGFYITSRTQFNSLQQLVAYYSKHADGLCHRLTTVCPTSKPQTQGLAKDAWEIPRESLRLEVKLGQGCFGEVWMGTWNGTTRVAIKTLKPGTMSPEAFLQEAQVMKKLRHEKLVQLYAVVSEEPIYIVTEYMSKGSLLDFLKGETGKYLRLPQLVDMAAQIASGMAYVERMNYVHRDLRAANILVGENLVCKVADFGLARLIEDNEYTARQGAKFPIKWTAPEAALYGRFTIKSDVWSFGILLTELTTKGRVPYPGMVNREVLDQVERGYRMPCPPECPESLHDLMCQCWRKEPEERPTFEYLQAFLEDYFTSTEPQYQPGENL

[2] = Inhibition of TGF-beta expressed in human A549 cells assessed as luciferase activity after 4 hrs by Smad2/3 reporter assay; assay type: cell-based
Method in brief: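 A549 human lung epithelial cells stably carrying a luciferase reporter driven by four tandem Smad2/3 binding sequences (p(SBE)4-Luc); cells given test compound together with TGF-β1 (2 ng/ml), cultured 4 h, then luciferase activity read by chemiluminescence (Steady Glo); IC50 values reported.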

[3] = Inhibition of TGF-beta mediated Smad2 phosphorylation in human A549 cells after 30 mins by Western blot; assay type: cell-based; details: A549, 0.5 h

SMILES | IC50 [2] [nM] | other results
COc1cc2nccc(Oc3ccc(C)cc3C(=O)c3ccccc3)c2cc1OC | 640 | IC50 [3]: 500 nM; IC50 (TGF-beta receptor type-1): 2700 nM; IC50 [1]: 1700 nM
COc1cc2nccc(Oc3cc(C)c(Cl)cc3C(=O)c3ccccc3)c2cc1OC | 2100 | –
COc1cc2nccc(Oc3ccc(C)cc3C(=O)c3ccc(C(C)(C)C)cc3)c2cc1OC | 8500 | –
CCc1ccc(Oc2ccnc3cc(OC)c(OC)cc23)c(C(C)=O)c1 | 830 | –
CCCc1ccc(Oc2ccnc3cc(OC)c(OC)cc23)c(C(C)=O)c1 | 540 | –
COc1cc2nccc(Oc3ccc(C)cc3C(=O)N3CCCCC3)c2cc1OC | > 10000 | –
COc1cc2nccc(Oc3ccc(C)cc3C(=O)c3ccco3)c2cc1OC | 2700 | –
COc1cc2nccc(Oc3cc(C)c(C)cc3C(C)=O)c2cc1OC | 370 | IC50 [3]: 500 nM; IC50 (TGF-beta receptor type-1): 630 nM; IC50 [1]: 13000 nM
COc1cc2nccc(Oc3ccccc3C(C)=O)c2cc1OC | > 10000 | –
CCC(=O)c1cc(OC)ccc1Oc1ccnc2cc(OC)c(OC)cc12 | 1100 | –
COc1ccc(Oc2ccnc3cc(OC)c(OC)cc23)c(C(C)=O)c1 | 590 | –
COc1cc2nccc(Oc3cc(C)ccc3C(C)=O)c2cc1OC | 5500 | –
COc1ccc(C(=O)c2ccccc2)c(Oc2ccnc3cc(OC)c(OC)cc23)c1 | 4900 | –
CCOc1ccc(Oc2ccnc3cc(OC)c(OC)cc23)c(C(C)=O)c1 | 5600 | –
COc1ccc(C(C)=O)c(Oc2ccnc3cc(OC)c(OC)cc23)c1 | 8800 | –
COc1cc2nccc(Oc3ccc(F)cc3C(C)=O)c2cc1OC | 3800 | –

Now from value to compound, other results behind:

IC50 [2] [nM] | SMILES | other results
4700 | COc1cc2nccc(Oc3ccccc3C(=O)c3ccccc3)c2cc1OC | IC50 (TGF-beta receptor type-1): 16000 nM; IC50 [1]: 4500 nM
1400 | COc1cc2nccc(Oc3cc(C)c(C)cc3C(=O)c3ccccc3)c2cc1OC | –
3200 | COc1cc2nccc(Oc3ccc(Br)cc3C(=O)c3ccccc3)c2cc1OC | –
> 10000 | COc1ccc(Oc2ccnc3cc(OC)c(OC)cc23)c(C(=O)c2ccccc2)c1 | –
2700 | COc1cc2nccc(Oc3ccc(Cl)cc3C(=O)c3ccccc3)c2cc1OC | –
> 10000 | COc1cc2nccc(Oc3ccc(C)cc3C=O)c2cc1OC | –
2300 | COc1cc2nccc(Oc3ccc(C)cc3C(C)=O)c2cc1OC | IC50 (TGF-beta receptor type-1): 4400 nM; IC50 [1]: 8400 nM
2200 | COc1cc2nccc(Oc3ccc(C)cc3C(=O)C3CCCC3)c2cc1OC | –
420 | COc1cc2nccc(Oc3cc(C)c(Cl)cc3C(C)=O)c2cc1OC | –
> 10000 | COc1cc(Oc2ccnc3cc(OC)c(OC)cc23)c(C(C)=O)cc1OC | –
1800 | CCC(=O)c1ccc(OC)cc1Oc1ccnc2cc(OC)c(OC)cc12 | –
2500 | COc1cc2nccc(Oc3ccc(C)cc3C(=O)c3ccno3)c2cc1OC | –
> 10000 | CCCOc1ccc(Oc2ccnc3cc(OC)c(OC)cc23)c(C(C)=O)c1 | –
2200 | CCCCc1ccc(Oc2ccnc3cc(OC)c(OC)cc23)c(C(C)=O)c1 | –
620 | CCC(=O)c1cc(C)ccc1Oc1ccnc2cc(OC)c(OC)cc12 | –
